# Test results taken from ChEMBL document CHEMBL4017487, “Design and Synthesis of γ- and δ-Lactam M1 Positive Allosteric Modulators (PAMs): Convulsion and Cholinergic Toxicity of an M1-Selective PAM with Weak Agonist Activity” (J Med Chem, 2017).
# Positions count from the first letter of the chain named. Active and inactive are the calls of the source. The calls are words filed in the database; no cut-off is given here.
# Tests used:
# Plasma = assay: Unbound plasma concentration in amphetamine-induced hyperlocomotion C57BL/6 mouse at 3.2 mg/kg, sc measured after 1 hr by LC-MS/MS analysis; assay type: ADME, organism-based; settings: in vivo
# Summary of the method: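 Satellite group of C57BL/6 mice from the amphetamine-stimulated locomotor study, N = 2/dose at 0.32, 1 and 3.2 mg/kg. Dosed sc as a solution in 10/90 Cremophor/water. Unbound plasma and brain concentrations measured at T = 1 h.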
# [1] = (§1) Agonist activity at muscarinic acetylcholine receptor M1 in Hartley guinea pig ileum longitudinal muscle myenteric plexus assessed as tissue contraction after 10 mins; settings: Cavia porcellus
# Cavia porcellus = organism: Cavia porcellus; assay: as §1
# [2] = Clearance in dog at 0.1 mg/kg, iv administered as single bolus dose; assay type: ADME, organism-based, Canis lupus familiaris; settings: in vivo
# [3] = Half life in rat at 2 mg/kg, po administered as single dose; assay type: ADME, organism-based; settings: in vivo
# Summary of the method: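 Rat, single oral dose of 2 mg/kg given as a suspension in 0.5% methylcellulose. Half-life taken after the oral dose.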
# [4] = biological target: T1, Muscarinic acetylcholine receptor M1 (Homo sapiens, UniProt P11229); assay: Ratio of positive allosteric modulation of human muscarinic acetylcholine receptor M1 expressed in CHO cells assessed as increase in acetylcholine-induced calcium mobilization by measuring functional co-operativity with acetylcholine to Kb human muscarinic acetylcholine receptor M1 expressed in CHO cells assessed as increase in calcium mobilization; assay type: ADME, cell-based
# T1 sequence (P11229 whole entry): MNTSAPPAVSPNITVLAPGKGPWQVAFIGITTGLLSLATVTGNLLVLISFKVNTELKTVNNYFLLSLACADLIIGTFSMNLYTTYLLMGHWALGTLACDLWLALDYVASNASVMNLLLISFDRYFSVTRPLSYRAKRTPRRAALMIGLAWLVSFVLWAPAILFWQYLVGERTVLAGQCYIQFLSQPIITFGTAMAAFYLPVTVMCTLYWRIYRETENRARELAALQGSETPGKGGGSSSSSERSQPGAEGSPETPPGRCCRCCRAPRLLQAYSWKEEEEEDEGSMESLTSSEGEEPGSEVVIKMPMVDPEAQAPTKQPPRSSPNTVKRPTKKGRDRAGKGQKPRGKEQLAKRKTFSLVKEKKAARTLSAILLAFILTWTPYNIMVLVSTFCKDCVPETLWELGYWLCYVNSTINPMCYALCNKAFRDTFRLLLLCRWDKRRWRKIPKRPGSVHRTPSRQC
# Canis familiaris [5] = assay: Toxicity in dog assessed as ataxia at 15 mg/kg, po administered as single dose using spray dried dispersion formulation after 0.8 hrs; assay type: organism-based, Canis lupus familiaris; settings: in vivo
# Summary of the method: (§2)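 Dog single oral dose escalation: 1/sex at 5 mg/kg for each formulation; 1 female at 15 mg/kg. Spray-dried dispersion: 23% drug loading with 0.5% methylcellulose and 100 mM citrate buffer. Clinical signs timed in approximate hours postdose; unbound plasma Cmax.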
# [6] = biological target: T1, Muscarinic acetylcholine receptor M1; assay: Positive allosteric modulation of human muscarinic acetylcholine receptor M1 expressed in CHO cells assessed as increase in acetylcholine-induced calcium mobilization preincubated for 10 mins followed by acetylcholine addition by Fluo-8-AM dye based FLIPR assay; assay type: ADME, cell-based
# Summary of the method: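 M1 potentiation (PAM) format: calcium mobilization read on a FLIPR plate reader with an EC20 concentration of ACh present. EC50 is the geometric mean of at least three experiments.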
# Canis familiaris [7] = assay: Unbound Cmax in dog plasma at 5 mg/kg, po administered as single dose using hydroxypropyl cellulose/docusate sodium formulation; assay type: ADME, organism-based, Canis lupus familiaris; settings: in vivo
# Summary of the method: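 Dogs given a single oral 5 mg/kg dose as a nanosuspension (hydroxypropyl cellulose SL, 0.05% docusate sodium in purified water), 1/sex. Unbound plasma Cmax and AUC determined, with clinical signs monitored at approximate hours postdose.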
# Canis familiaris [8] = assay: Cholinergic toxicity in dog assessed as soft stool at 5 mg/kg, po administered as single dose using spray dried dispersion formulation after 1.5 hrs; assay type: organism-based, Canis lupus familiaris; settings: in vivo; summary of the method: as §2
# [9] = biological target: T2, Muscarinic acetylcholine receptor M1 (Rattus norvegicus, UniProt P08482); assay: Positive allosteric modulation of muscarinic acetylcholine receptor M1 in Sprague-Dawley rat brain hippocampal slices assessed as increase in carbachol-induced firing rate at CA1 pyramidal neurons at 3 uM after 10 mins in presence of M1 antagonist VU0255035 by electrophysiology method
# T2 sequence (P08482 whole entry): T1 sequence (P11229 whole entry) with A5V, T254S, P309S, R320K, A337G, I413V
# Summary of the method: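 Hippocampal CA1 spike-rate assay in PAM mode (EC20 carbachol) with a reportedly M1-selective muscarinic antagonist added to the slices.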
# [10] = Clearance in rat at 0.5 mg/kg, iv administered as single bolus dose; assay type: ADME, organism-based; settings: in vivo
# Summary of the method: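 Rat, single IV bolus of 0.5 mg/kg as a solution in 20% HPBCD; observed plasma clearance.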
# Canis familiaris [11] = assay: Cholinergic toxicity in dog assessed as transient salivation at 5 mg/kg, po administered as single dose using spray dried dispersion formulation after 1 to 4 hrs; assay type: organism-based, Canis lupus familiaris; settings: in vivo; summary of the method: as §2
# [12] = biological target: T1, Muscarinic acetylcholine receptor M1; assay: Activity at human muscarinic acetylcholine receptor M1 expressed in CHO cells assessed as increase in acetylcholine-induced beta-arrestin recruitment; assay type: cell-based
# Brain [13] = assay: Unbound brain concentration in scopolamine-induced memory impairment Wistar rat model at 0.32 mg/kg, sc measured after 1.25 hrs by LC-MS/MS analysis; assay type: ADME, organism-based; settings: in vivo
# Canis familiaris [14] = assay: Cholinergic toxicity in dog assessed as emesis at 5 mg/kg, po administered as single dose using shydroxypropyl cellulose/docusate sodium formulation after 0.5 to 1.3 hrs; assay type: organism-based, Canis lupus familiaris; settings: in vivo
# Summary of the method: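 Single-dose oral dose-escalation study, 1 dog/sex/dose. The 5 mg/kg dose was given as a nanosuspension in hydroxypropyl cellulose SL with 0.05% docusate sodium in purified water. Cholinergic clinical signs were recorded at approximate hours postdose, alongside unbound plasma Cmax.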
# Brain [15] = assay: Unbound brain concentration in scopolamine-induced memory impairment Wistar rat model at 3.2 mg/kg, sc measured after 1.25 hrs by LC-MS/MS analysis; assay type: ADME, organism-based; settings: in vivo
# Rattus norvegicus = assay: Toxicity in rat assessed as unbound plasma concentration required for convulsions at 45 mg/kg, po administered as single dose after 1 to 6 hrs; assay type: organism-based; settings: in vivo
# [16] = Ratio of AUC in iv or po dosed mouse brain to plasma; assay type: ADME, organism-based; settings: read-out: Ratio AUC
# Summary of the method: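 Brain/plasma ratio computed from AUC of total drug in brain and total drug in plasma.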
# Mus musculus = assay: Reversal of amphetamine-induced hyperlocomotion in C57BL/6 mouse assessed as decrease in total distance traveled at 0.3 to 3.2 mg/kg, sc pretreated for 30 mins followed by amphetamine dosing measured for 90 mins; assay type: functional, organism-based
# Summary of the method: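 C57BL/6 mice, D-amphetamine-stimulated locomotor activity. Compound at 0.32, 1 and 3.2 mg/kg sc as a solution in 10/90 Cremophor/water. Plasma and brain exposures from a satellite group (N = 2/dose) at 1 h.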
smiles,measurement,setting,value
Cc1cc2c(cc1Cc1ccc(-c3cocn3)cc1)C(=O)N([C@H]1CCOC[C@@H]1O)C2,Cp(f),Plasma,130 nM
same,EC50,[1],92 nM
same,Activity,Cavia porcellus,Dose-dependent effect
same,clearance,[2],1.7 mL/min/kg
same,half-life,[3],6.7 h
same,Ratio,[4],70
same,Activity,Canis familiaris [5],Toxic
same,EC50,[6],47 nM
same,fCmax,Canis familiaris [7],303 nM
same,Activity,Canis familiaris [8],Toxic
same,Activity,[9],Not Active
same,clearance,[10],2.4 mL/min/kg
same,Activity,Canis familiaris [11],Toxic
same,KA,[12],60 µM
same,Drug uptake(free),Brain [13],3.4 nM
same,Activity,Canis familiaris [14],Toxic
same,Drug uptake(free),Brain [15],40 nM
same,Cp(f),Rattus norvegicus,2310 nM
same,Kp,[16],0.1
same,Activity,Mus musculus,Active
